The subject of this data set is MS2 coat protein. Put plainly: apparent Kd, MS2 coat protein; higher = weaker binding; RNA-MaP array; FMN 200 µM where present. A digest of the protocol: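 On Illumina sequencing-chip clusters, designs were transcribed by stalled E. coli RNA polymerase and titrated with SNAP-549-labelled MS2 coat protein (0.7 or 1.5 nM, doubling to 3 µM), without and then with constant ligand, in 100 mM Tris-HCl pH 7.5, 80 mM KCl, 4 mM MgCl2, BSA, DTT, yeast tRNA and Tween-20. Apparent Kd is the median of filtered per-cluster curve fits to green signal normalised to red-channel RNA signal and control-cluster median Fmax.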

The mark [1] stands for this setting: designed as: OFF switch for flavin mononucleotide, no ligand.
[2] abbreviates: ligand present: flavin mononucleotide, designed as: OFF switch for flavin mononucleotide.
The mark [3] stands for this setting: designed as: ON switch for flavin mononucleotide, no ligand.
The mark [4] stands for this setting: ligand present: flavin mononucleotide, designed as: ON switch for flavin mononucleotide.

By apparent Kd is commonly meant a dissociation constant that holds for the conditions of the assay.

Turning to “CUGCUCCGUGUAGGAUAUGCAUACAACCAAUAUGCAGAAGGACAUGAGGAUCACCCAUGUAUGUUAUUAUCACGUGAAGCGUCC”, the “apparent Kd” value by setting is: under setting [1], 0.0226 µM; under setting [2], 0.0429 µM.
Take “GAUAGGACAGAGAAGGACAUAGCUAGAGAUACUAGCAUAUGAACCUCUACAUGAGGAUCACCCAUGUAGGAUAUCUGUCCUAUC”: the “apparent Kd” value under setting [1] is 0.00607 µM and the “apparent Kd” value under setting [2] was 0.00621 µM.
In the case of “UAUAUAUAGUAAGGAUAUGUAUUUAUUUUAGAAACAGAAGGUACUGACAUGAGGAUCACCCAUGUUUUAGUGUGGGCAUGUAGA”, the “apparent Kd” value by setting is: under setting [1], 0.0963 µM; under setting [2], 0.152 µM.
Taken in the same sequence, the figures for “CCUCCACAUGAGGAUCACCCAUGUCAGGAUAUCGUGUGCGCGUUUUCGGUCUUUCGUGCGAGAAGGGACGUCUG” were 0.0369 µM and 0.035 µM.
Taken in the same sequence, the figures for “AAUAUAAAGAGCUGGUAAAACUCAACAUGAGGAUCACCCAUGUAGGAUAUCAGCACGAUAAGUGCUGAGAAGGACAUCCAGCUC” were 0.0163 µM and 0.0171 µM.
As for “AAGCGAGGGACAGGAUAUGCGGCGAAAUUCUCCGCAGAAGGGUCGACAUGAGGAUCACCCAUGUCCUUACGCUCCAAGUAGAGG”, the “apparent Kd” value by setting is: under setting [3], 0.324 µM; under setting [4], 0.467 µM.
For “CGAUAUAUGAAGGGCGAACGCGCACAUGAGGAUCACCCAUGUAGAAGGCGGUCCGCAACGCGGAUCGAGGAUAUAUAGUAUACG”, the “apparent Kd” value runs as follows: under setting [1], 0.0275 µM; under setting [2], 0.0307 µM.
In the same order, the values of “ACAUGAGGAUCACCCAUGUUAUCAGGGACUUCAAUUAUUUCUAGAAGGCUGUUUUCUUGUAAGUCAGAGGAUAUAGAAUUAAAU” are 0.014 µM and 0.0151 µM.
Regarding “GACAUGAGGAUCACCCAUGUCCGGGCCAAAAGAAGAAAUACCAGAAGGACCGGCAGAAAUGAGCGGUAGGAUAUGGGAUUCGUG”, the “apparent Kd” value was 0.0367 µM under setting [3] and 0.0121 µM under setting [4].
With “UUAUUAUGUGUAGGAUAUGCAUAUUAUUAUUAUGCAGAAGGACAUGAGGAUCACCCAUGUAUAUUGUUAUUAUAUAUUAUAUAU”, the “apparent Kd” value runs as follows: under setting [1], 0.0115 µM; under setting [2], 0.0167 µM.
For the sequence “ACACAUGAGGAUCACCCAUGUAGCUGGCGUCUGCACCAGCCACAGGAUAUACGGCAACACAAGCCGUAGAAGGGUGAUAAACAC”, the “apparent Kd” value by setting is: under setting [3], 0.0675 µM; under setting [4], 0.0216 µM.
On to “GACGGGCAGCUCGUGAUCCCAUCGCCAGAAGGGCCACAUGAGGAUCACCCAUGUCGUAAAACAAGGCAGGAUAUGGCAGGGAAC”, for which the “apparent Kd” value came out at 0.00993 µM under setting [3] and 0.00521 µM under setting [4].
For “UUUAUAAAGAUAGGAUAUUGUAUUAUAAUUAAAUAAGAAGGAUCACACAUGAGGAUCACCCAUGUAUGAGGAUCACCCAUGUAU”, the “apparent Kd” value is, setting by setting: under setting [1], 0.0158 µM; under setting [2], 0.0145 µM.
As to “AUAUAGAUGGUCAGGAUAUGCUAGUGGUAACAGUAGCAGAAGGGACAUGAGGAUCACCCAUGUGGGUCCUGCUC”, the “apparent Kd” value stood at 0.0223 µM under setting [1] and 0.064 µM under setting [2].
Take “GGGUACAUCGGAGGAUAUCAUGUAAAUACAUGAGGAUCACCCAUGUCGAUGGAGACAUCGGAGACUGAGAAGGCCGAUGUACCG”: the “apparent Kd” value runs as follows: under setting [3], 0.0418 µM; under setting [4], 0.00718 µM.
Take “UAUAUAUAGUAAGGAUAUGUAAUUAUUUUGUAAACAGAAGGUACUGACAUGAGGAUCACCCAUGUUUUAGUGUGGGCAUGUAGA”: the “apparent Kd” value is 0.117 µM under setting [1] and 0.182 µM under setting [2].
As to “CUCAUGUGAGGAUAUGUGAUCUGCCUUCUAUGUAGAUGAUCACAGAAGGCACAUGAGGAUCACCCAUGUAGAUC”, the “apparent Kd” value is, setting by setting: under setting [1], 0.119 µM; under setting [2], 0.0234 µM.
“AGUUGGCGAGGAUAUACAUGAGGAUCACCCAUGUGAAAUAUAAGAGUGAGGAAGAAAAGUAGAAGGCGCUGACA”: the “apparent Kd” value was found to be 0.0998 µM under setting [1] and 0.13 µM under setting [2].
Turning to “UUGGAGAUAGGAUAUACGAGGAGAGUAGAGGGAAGGUGAUGACAUGAGGAUCACCCAUGUAGAAGGAUCAGGAG”, the “apparent Kd” value is, setting by setting: under setting [1], 0.155 µM; under setting [2], 0.1 µM.
Consider “GUGCAUUACGAGAAGGCGUACUGGUGAAUAUAAAACGACAAAGGUACAUGAGGAUCACCCAUGUACGAGGAUAUCGGUUUGGCU”, for which the “apparent Kd” value by setting is: under setting [1], 0.00974 µM; under setting [2], 0.0298 µM.
Consider “GGGCCCGGAGGAUAUACAUGAGGAUCACCCAUGUACCCGGGCCCUAUUGGGUUUGGGUGUAGAAGGCCGGGCCC”, for which the “apparent Kd” value under setting [1] was 0.015 µM and the “apparent Kd” value under setting [2] came out at 0.0153 µM.
Take “UUCAUGUGAGGAUAUAGUACUCUUUCUAUUAUUUUUGAGUAUUAGAAGGCACAUGAGGAUCACCCAUGUAGUAC”: the “apparent Kd” value is, setting by setting: under setting [1], 0.0897 µM; under setting [2], 0.0188 µM.
Taken in the same sequence, the figures for “AUGCAACAUGAGGAUCACCCAUGUGAGGAUAUCGUAUAAUACUGUUGAAAUAUUUAGACGAGAAGGCACACCGU” were 0.0297 µM and 0.0473 µM.
For the sequence “UGUCGGAGCAGAGGAUAUUACAUGAGGAUCACCCAUGUAUGAACCAAUAGCUGGAAACUGCAAUGUAAGAAGGCUGCUCCGACA”, the “apparent Kd” value reads like this: under setting [1], 0.0119 µM; under setting [2], 0.107 µM.
Regarding “GGAUGACAAAGUCAUCCAAUACGAACAUGAGGAUCACCCAUGUAGGAUAUGCAUCUCAAAGAGAUGCAGAAGGACAUGUGCCUU”, the “apparent Kd” value runs as follows: under setting [1], 0.0369 µM; under setting [2], 0.272 µM.
Turning to “UUGUUGUCAGGAUAUCGUUAAUUUAAUUGUUUGUAUUAGUUCGAGAAGGGACAUGAGGAUCACCCAUGUUUGUU”, the “apparent Kd” value runs as follows: under setting [1], 0.0345 µM; under setting [2], 0.0736 µM.
For the sequence “UACGUACAGAAGUACGCCGGGUCCAGAAGGGACAUGAGGAUCACCCAUGUACCGUUGAUUGCUUGUCAGGAUAUGGACCCGGCC”, the “apparent Kd” value under setting [1] turned out to be 0.0071 µM and the “apparent Kd” value under setting [2] stood at 0.0274 µM.
Turning to “UGACGGCACACAGGAUAUAGUGCAGAAAGUGUACUAGAAGGGUGAGCACUCGUCCGGGCACAUGAGGAUCACCCAUGUCGUCGA”, the “apparent Kd” value under setting [3] worked out at 0.207 µM and the “apparent Kd” value under setting [4] was determined as 0.512 µM.
In the case of “GGUGCGUGUGUGAGGAUAUGCUGGUCCUUGGCUCGGCAGAAGGCACAUGAGGAUCACCCAUGUGGUGUCGUGCC”, the “apparent Kd” value stood at 0.0228 µM under setting [1] and 0.0498 µM under setting [2].
For “UUUGUAAUGUCAGGAUAUUUUAUAAGUCAUACUGAAGAAGGGAUAAUUAUACUCAUGUACAUGAGGAUCACCCAUGUUAAAUAU”, the “apparent Kd” value under setting [3] is 0.0436 µM and the “apparent Kd” value under setting [4] stood at 0.0336 µM.
Take “UCGGCGCGAGGAUAUGCGGUUUGUGCUUUGGGCCCUCGCGUACAUGAGGAUCACCCAUGUAGAAGGCGCGCCGC”: the “apparent Kd” value under setting [1] was determined as 0.192 µM and the “apparent Kd” value under setting [2] is 0.212 µM.
Taken in the same sequence, the figures for “AAUAUGUUGCAGAAGGUUAUAUUUUUUUAGUACCUCAUGACAUGAGGAUCACCCAUGUAUUUGUUGAAGGAUAUGCAAUAUAUU” were 0.0231 µM and 0.0208 µM.
As to “UAUGGUUAAGUCAGGAUAUGCUCGUAGAGGUCUAUGCAGAAGGGACAUGAGGAUCACCCAUGUAAGGUCGUGUU”, the “apparent Kd” value under setting [1] came out at 0.0399 µM and the “apparent Kd” value under setting [2] was 0.0663 µM.
Taken in the same sequence, the figures for “UUCACGUAUAUAGGAUAUGCGGGCAAAUAACGCGCAGAAGGAUAUACAUGAGGAUCACCCAUGUAUUGAGACCUCAUACGCCGC” were 0.00747 µM and 0.00938 µM.
With “AAUGGGCACCAGAAGGACAUGAGGAUCACCCAUGUAGGAUAUGGGCGUUGAAGAUGUCUGAUCGAGUUGCUGGAAAGAUAUGGG”, the “apparent Kd” value is, setting by setting: under setting [3], 0.311 µM; under setting [4], 0.0734 µM.
On to “GAGCGAAAGCUCAAUGUCGAUAGCAGAAGGACAUGUAAAUACAUGAAAACAUGAGGAUCACCCAUGUAGGAUAUGCUAUCGACU”, for which the “apparent Kd” value by setting is: under setting [1], 0.00546 µM; under setting [2], 0.0127 µM.
On to “GCAGUACGCCUGGCAAUUUGCAAGCAGGAUAUCAGGCACCGUGGGACAUGAGGAUCACCCAUGUCUGAGAAGGGCUGGAGUUGC”, for which the “apparent Kd” value turned out to be 0.0107 µM under setting [1] and 0.0231 µM under setting [2].
In the same order, the values of “GUAUUAAAGAUCCAUUUAUACAACAUGAGGAUCACCCAUGUGCAGGAUAUCGUGUGUUUUUUAUUCGAGAAGGGCAAAUUCAUU” are 0.037 µM and 0.0852 µM.
As to “GGGUACAUCGGAGGAUAUCAUUUAAAUACAUGAGGAUCACCCAUGUCGAUGGAGACAUCGGAGAUUGAGAAGGCCGAUGUACCG”, the “apparent Kd” value came out at 0.0079 µM under setting [3] and 0.00557 µM under setting [4].
On to “GAGUACUUAGGAUAUACAUGAGGAUCACCCAUGUCUAGGCGGCGCUGGGUCCCUCGCAGUAGAAGGAAGCGCUG”, for which the “apparent Kd” value was found to be 0.0246 µM under setting [1] and 0.0423 µM under setting [2].
As for “UUGUUUAGAAAUUAACAUGAGGAUCACCCAUGUAUUGGAUCAGAGGAUAUGCAUGUUUGAUUGUAGCAGAAGGCUGAUUGUUGA”, the “apparent Kd” value by setting is: under setting [3], 0.0506 µM; under setting [4], 0.0451 µM.
Consider “CAGGUAGACUGAGGAUAUACAUGACUUAGUCUAUCUAGGUCUAAAAUCACAUGAGGAUCACCCAUGUAGAAGGCAGUCUGCCUG”, for which the “apparent Kd” value under setting [1] turned out to be 0.0176 µM and the “apparent Kd” value under setting [2] was 0.0242 µM.
For the sequence “GAGUGUACGGAGGAUAUGUUAUACGAUGACCGAACAGAAGGCCGAACAUGAGGAUCACCCAUGUGUCUUCUAGG”, the “apparent Kd” value reads like this: under setting [1], 0.016 µM; under setting [2], 0.0228 µM.
As for “CCCUGAGACUGGUUAAUUGGCUGAUAGGAUAUCCUCGGACAUGAGGAUCACCCAUGUUAACUAUUGGAGAAGGGUCAGCGAAAG”, the “apparent Kd” value reads like this: under setting [3], 0.445 µM; under setting [4], 0.181 µM.
In the case of “UCAUUUCAGUAAGGAUAUUUAUUCAUGACGAUACAUGAGGAUCACCCAUGUAAAGAAGGUACUAAUACAAAUAAUGCAUUGUUC”, the “apparent Kd” value under setting [1] came to 0.0119 µM and the “apparent Kd” value under setting [2] was 0.0101 µM.
For the sequence “CCCUCAACAUGAGGAUCACCCAUGUAGGAUAUCGCUAUUGUAAUCAUGAAACAUGAUUACAAUAGCGAGAAGGACAUAUGUAAA”, the “apparent Kd” value under setting [1] worked out at 0.0274 µM and the “apparent Kd” value under setting [2] turned out to be 0.14 µM.
Take “GACAUACAUGAGGAUCACCCAUGUUCAAGCGGACAAGGAUAUGUGUGGAAACCAUACUAUACAGAAGGUGUCUGUC”: the “apparent Kd” value reads like this: under setting [3], 0.0259 µM; under setting [4], 0.0171 µM.
For “UAAUAAUAAUAAUACCAGUUUACAUGAGGAUCACCCAUGUAUAAGGAUAUGCAGUGGAAUACACUGCAGAAGGUAUACAUCUGG”, the “apparent Kd” value by setting is: under setting [1], 0.0188 µM; under setting [2], 0.0359 µM.

Source of the values: the EternaBench riboswitch data.
